Values after ≈ are worked out from the molar mass of the structure shown. Active and inactive are the calls of the source. No cut-off for these calls is given here.
Assays:
[1] = biological target: T1, Cyclin-dependent kinase 8 (Homo sapiens, UniProt P49336); experiment: Inhibition of CDK8 in human 7dF3 cells preincubated for 2 hrs followed by beta-oestradiol addition measured after 24 hrs by luciferase reporter gene assay; type: cell-based
Target sequence in this assay (P49336 whole entry): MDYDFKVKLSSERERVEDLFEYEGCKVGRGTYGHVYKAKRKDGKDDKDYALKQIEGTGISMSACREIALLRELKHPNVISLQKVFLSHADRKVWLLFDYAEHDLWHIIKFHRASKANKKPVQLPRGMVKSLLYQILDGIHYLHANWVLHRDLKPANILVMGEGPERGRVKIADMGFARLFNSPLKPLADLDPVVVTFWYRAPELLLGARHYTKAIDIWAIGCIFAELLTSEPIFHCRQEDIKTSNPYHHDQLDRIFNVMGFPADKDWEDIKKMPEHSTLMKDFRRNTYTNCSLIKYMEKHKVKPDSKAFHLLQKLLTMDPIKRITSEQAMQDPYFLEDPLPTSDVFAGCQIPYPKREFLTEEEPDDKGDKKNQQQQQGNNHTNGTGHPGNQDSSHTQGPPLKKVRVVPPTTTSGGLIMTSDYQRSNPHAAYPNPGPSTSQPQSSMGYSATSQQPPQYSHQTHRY

Mus musculus [2] = experiment: Toxicity in NCr athymic mouse xenografted with human SW620 cells assessed as body weight loss at 50 mg/kg, po bid administered for 16 days; type: organism-based, SW-620; details: in vivo, 384 h
Summary of the method: (§1)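 Female NCr athymic mice bearing SW620 colorectal xenografts received oral treatment for 16 days. Body weights were recorded and expressed as % of day 0 values.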

[3] = biological target: Sodium-dependent dopamine transporter (Homo sapiens, UniProt Q01959); experiment: Displacement of [3H]BTCP from human recombinant dopamine transporter expressed in CHO cells after 120 mins by scintillation counting method; type: cell-based
Sequence of Sodium-dependent dopamine transporter (Q01959 whole entry): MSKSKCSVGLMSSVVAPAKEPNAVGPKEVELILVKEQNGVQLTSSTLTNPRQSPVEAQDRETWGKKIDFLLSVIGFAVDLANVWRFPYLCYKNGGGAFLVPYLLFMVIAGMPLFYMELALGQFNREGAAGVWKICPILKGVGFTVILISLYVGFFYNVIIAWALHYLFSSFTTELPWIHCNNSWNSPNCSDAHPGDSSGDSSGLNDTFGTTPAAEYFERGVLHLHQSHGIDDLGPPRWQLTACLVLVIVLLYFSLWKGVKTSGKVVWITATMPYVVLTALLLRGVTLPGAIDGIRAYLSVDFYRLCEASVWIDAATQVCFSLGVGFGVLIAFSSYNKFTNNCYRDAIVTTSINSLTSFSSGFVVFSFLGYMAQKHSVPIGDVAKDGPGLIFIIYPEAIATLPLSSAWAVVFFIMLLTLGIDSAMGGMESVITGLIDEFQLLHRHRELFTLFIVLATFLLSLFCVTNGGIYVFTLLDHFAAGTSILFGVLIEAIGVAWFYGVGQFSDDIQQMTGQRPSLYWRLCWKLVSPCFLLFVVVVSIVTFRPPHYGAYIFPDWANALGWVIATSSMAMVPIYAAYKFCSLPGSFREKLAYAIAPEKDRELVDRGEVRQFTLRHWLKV

[4] = Oral bioavailability in Wistar rat at 0.5 mg/kg via gavage measured over 6 hrs; type: ADME, organism-based; details: in vivo
[5] = Plasma clearance in NMRI mouse at 0.2 mg/kg, iv as bolus dose or 0.5 mg/kg, po via gavage measured over 6 hrs relative to hepatic blood flow; type: ADME, organism-based, Liver; details: in vivo
Mus musculus [6] = experiment: Toxicity in NCr athymic mouse xenografted with human SW620 cells assessed as drug tolerance at 50 mg/kg, po bid administered for 16 days; type: organism-based, SW-620; details: in vivo, 384 h; summary of the method: as §1
[7] = Inhibition of CYP450 (unknown origin); type: ADME, Homo sapiens
[8] = Plasma clearance in Beagle dog at 0.2 mg/kg, iv as bolus dose or 0.5 mg/kg, po via gavage measured over 48 hrs; type: ADME, organism-based, Canis lupus familiaris
[9] = Plasma clearance in Beagle dog at 0.2 mg/kg, iv as bolus dose or 0.5 mg/kg, po via gavage measured over 48 hrs relative to hepatic blood flow; type: ADME, organism-based, Canis lupus familiaris, Liver; details: in vivo
Mus musculus [10] = experiment: In vivo inhibition of CDK8-mediated STAT1 phosphorylation at Ser727 in human SW620 cells xenografted in NCr athymic mouse at 100 mg/kg, po qd administered for 16 days measured 2 to 24 hrs post last dose by immunoassay; type: functional, organism-based; details: SW-620
Summary of the method: (§2)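 SW620 xenografts in female NCr athymic mice were dosed orally for 16 days. Phospho-STAT1 Ser727 was measured by Luminex immunoassay, normalized to total STAT1 and expressed as % of vehicle controls at each time point (2 h to 24 h after dosing).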

[11] = Intrinsic clearance in mouse liver microsomes at 1 uM preincubated for 5 mins followed by NADPH addition measured after 5 to 30 mins by LC-MS/MS analysis; type: ADME; details: read-out: CLH
[12] = Plasma clearance in Wistar rat at 0.2 mg/kg, iv as bolus dose or 0.5 mg/kg, po via gavage measured over 6 hrs relative to hepatic blood flow; type: ADME, organism-based, Liver; details: in vivo
[13] = biological target: T1, Cyclin-dependent kinase 8; experiment: Inhibition of CDK8 in human COLO205 cells expressing APC mutant assessed as suppression of WNT pathway by luciferase reporter gene assay; type: cell-based; details: colo 205
Target sequence in this assay (P49336 whole entry, looked up, change not shown): as the sequence (P49336 whole entry) above

[14] = Intrinsic clearance in human liver microsomes at 1 uM preincubated for 5 mins followed by NADPH addition measured after 5 to 30 mins by LC-MS/MS analysis; type: ADME; details: read-out: CLH
[15] = Fraction unbound in NMRI mouse plasma at 0.2 mg/kg, iv as bolus dose or 0.5 mg/kg, po via gavage measured over 6 hrs; type: ADME, organism-based
CDK8/Cyclin C = CDK8/Cyclin C (Homo sapiens, UniProt P49336); experiment: Inhibition of Alexa647 tracer binding to full length recombinant human His-tagged CDK8/cyclin C expressed in Baculovirus expression system preincubated for 20 mins followed by tracer addition and incubated in dark for 60 mins by FRET-based Lanthascreen assay
Sequence of CDK8/Cyclin C (P49336 whole entry): as above
Sequence of CDK8/Cyclin C (P24863 whole entry, further chain): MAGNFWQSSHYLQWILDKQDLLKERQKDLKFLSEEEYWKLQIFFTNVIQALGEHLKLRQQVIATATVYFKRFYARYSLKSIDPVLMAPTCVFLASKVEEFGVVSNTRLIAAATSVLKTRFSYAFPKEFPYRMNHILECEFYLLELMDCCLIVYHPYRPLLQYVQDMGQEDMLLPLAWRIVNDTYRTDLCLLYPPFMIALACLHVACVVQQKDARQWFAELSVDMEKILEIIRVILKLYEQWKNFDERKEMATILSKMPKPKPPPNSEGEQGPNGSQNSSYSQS

hERG (KCNH2) = hERG (KCNH2) (Homo sapiens, UniProt Q12809); experiment: Inhibition of human ERG at 10 uM relative to control
Sequence of hERG (KCNH2) (Q12809 whole entry): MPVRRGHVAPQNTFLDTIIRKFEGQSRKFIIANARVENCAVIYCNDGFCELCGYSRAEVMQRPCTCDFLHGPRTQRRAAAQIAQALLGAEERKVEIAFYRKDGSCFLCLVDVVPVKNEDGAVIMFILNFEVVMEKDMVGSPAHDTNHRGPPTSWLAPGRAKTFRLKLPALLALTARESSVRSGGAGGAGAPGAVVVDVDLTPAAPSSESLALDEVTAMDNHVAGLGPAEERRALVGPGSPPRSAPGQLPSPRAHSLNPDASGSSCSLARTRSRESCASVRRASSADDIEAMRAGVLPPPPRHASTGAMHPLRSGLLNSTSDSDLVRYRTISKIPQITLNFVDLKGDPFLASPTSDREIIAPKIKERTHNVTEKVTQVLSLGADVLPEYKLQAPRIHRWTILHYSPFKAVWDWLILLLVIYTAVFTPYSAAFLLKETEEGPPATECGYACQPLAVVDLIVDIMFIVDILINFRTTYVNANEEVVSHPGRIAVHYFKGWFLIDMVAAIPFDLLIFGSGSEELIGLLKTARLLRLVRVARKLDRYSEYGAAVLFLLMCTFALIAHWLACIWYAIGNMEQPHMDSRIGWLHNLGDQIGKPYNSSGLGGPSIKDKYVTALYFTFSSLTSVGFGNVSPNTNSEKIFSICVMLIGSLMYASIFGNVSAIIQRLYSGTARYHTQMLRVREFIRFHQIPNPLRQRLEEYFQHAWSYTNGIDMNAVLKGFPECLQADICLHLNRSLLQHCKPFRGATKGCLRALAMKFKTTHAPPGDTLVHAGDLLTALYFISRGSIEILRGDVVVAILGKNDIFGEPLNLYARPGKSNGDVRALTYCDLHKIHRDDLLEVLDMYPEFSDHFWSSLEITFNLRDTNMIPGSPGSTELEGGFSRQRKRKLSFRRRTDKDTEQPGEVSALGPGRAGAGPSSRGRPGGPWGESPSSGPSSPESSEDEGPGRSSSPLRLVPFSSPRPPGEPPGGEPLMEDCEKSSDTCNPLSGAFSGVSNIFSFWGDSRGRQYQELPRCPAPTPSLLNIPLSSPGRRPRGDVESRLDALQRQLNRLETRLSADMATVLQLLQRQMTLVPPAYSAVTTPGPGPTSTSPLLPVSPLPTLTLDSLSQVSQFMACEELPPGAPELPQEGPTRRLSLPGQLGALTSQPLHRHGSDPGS

[16] = biological target: T1, Cyclin-dependent kinase 8; experiment: Inhibition of CDK8 in human SW620 cells assessed as decrease in STAT1 phosphorylation at Ser727; type: cell-based, SW-620
Target sequence in this assay (P49336 whole entry): as the sequence (P49336 whole entry) above

[17] = Fraction unbound in Wistar rat plasma at 0.2 mg/kg, iv as bolus dose or 0.5 mg/kg, po via gavage measured over 6 hrs; type: ADME, organism-based
[18] = Oral bioavailability in NMRI mouse at 0.5 mg/kg via gavage measured over 6 hrs measured over 6 hrs; type: ADME, organism-based; details: in vivo
[19] = Antitumor activity against human SW620 cells xenografted in NCr athymic mouse assessed as tumor growth inhibition at 100 mg/kg, po qd administered for 16 days relative to control; type: functional, SW-620
Summary of the method: (§3)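 Female NCr athymic mice bearing SW620 human colorectal carcinoma xenografts were dosed orally for 16 days. Growth inhibition was expressed as T/C ratio based on final tumor weights versus vehicle controls.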

Mus musculus [20] = experiment: Toxicity in NCr athymic mouse xenografted with human SW620 cells assessed as effect on body weight at 100 mg/kg, po qd administered for 16 days; type: organism-based, SW-620; details: in vivo, 384 h; summary of the method: as §1
[21] = biological target: Glycogen synthase kinase-3 alpha (Homo sapiens) (UniProt P49840); experiment: Inhibition of GSK-3alpha (unknown origin) at 1 uM relative to control
Sequence of Glycogen synthase kinase-3 alpha (Homo sapiens) (P49840 2-483 limits assumed): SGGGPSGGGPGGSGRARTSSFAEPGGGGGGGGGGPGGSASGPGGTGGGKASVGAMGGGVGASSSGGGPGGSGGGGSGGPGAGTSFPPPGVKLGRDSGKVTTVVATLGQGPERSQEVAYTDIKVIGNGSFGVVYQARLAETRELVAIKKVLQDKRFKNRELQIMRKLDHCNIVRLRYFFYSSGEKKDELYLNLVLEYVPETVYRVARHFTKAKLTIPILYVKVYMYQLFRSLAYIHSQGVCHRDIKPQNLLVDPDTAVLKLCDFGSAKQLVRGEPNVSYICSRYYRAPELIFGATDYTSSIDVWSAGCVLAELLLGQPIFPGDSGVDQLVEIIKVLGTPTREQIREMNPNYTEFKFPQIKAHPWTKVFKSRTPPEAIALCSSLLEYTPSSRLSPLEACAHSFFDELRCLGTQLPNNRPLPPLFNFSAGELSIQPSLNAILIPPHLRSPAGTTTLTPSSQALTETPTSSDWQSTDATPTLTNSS

[22] = Thermodynamic solubility of the compound in FaSSIF at pH 6.5; type: physicochemical; details: read-out: Therm_solubility
[23] = Half life in NMRI mouse at 0.2 mg/kg, iv as bolus dose or 0.5 mg/kg, po via gavage; type: ADME, organism-based; details: in vivo
[24] = Thermodynamic solubility of the compound in FeSSIF at pH 5; type: physicochemical; details: read-out: Therm_solubility
Mus musculus [25] = experiment: Toxicity in NCr athymic mouse xenografted with human SW620 cells assessed as drug tolerance at 100 mg/kg, po qd administered for 16 days; type: organism-based, SW-620; details: in vivo, 384 h; summary of the method: as §1
[26] = Intrinsic clearance in rat liver microsomes at 1 uM preincubated for 5 mins followed by NADPH addition measured after 5 to 30 mins by LC-MS/MS analysis; type: ADME; details: read-out: CLH
[27] = Kinetic solubility of the compound; type: physicochemical; details: read-out: Kinetic_solubility
[28] = Plasma clearance in NMRI mouse at 0.2 mg/kg, iv as bolus dose or 0.5 mg/kg, po via gavage measured over 6 hrs; type: ADME, organism-based
[29] = Volume of distribution at steady state in NMRI mouse at 0.2 mg/kg, iv as bolus dose or 0.5 mg/kg, po via gavage measured over 6 hrs; type: ADME, organism-based; details: in vivo, read-out: Vdss
[30] = Plasma clearance in Wistar rat at 0.2 mg/kg, iv as bolus dose or 0.5 mg/kg, po via gavage measured over 6 hrs; type: ADME, organism-based
[31] = Oral bioavailability in Beagle dog at 0.5 mg/kg via gavage measured over 48 hrs; type: ADME, organism-based, Canis lupus familiaris; details: in vivo
[32] = Antitumor activity against human SW620 cells xenografted in NCr athymic mouse assessed as tumor growth inhibition at 50 mg/kg, po bid administered for 16 days relative to control; type: functional, SW-620; summary of the method: as §3
[33] = Volume of distribution at steady state in Wistar rat at 0.2 mg/kg, iv as bolus dose or 0.5 mg/kg, po via gavage measured over 6 hrs; type: ADME, organism-based; details: in vivo, read-out: Vdss
[34] = Apparent permeability from apical to basolateral side in human Caco2 cells at 1 uM after 2 hrs by Transwell assay; type: ADME, cell-based; details: Caco-2
[35] = biological target: T1, Cyclin-dependent kinase 8; experiment: Inhibition of CDK8 in human PA1 cells assessed as suppression of WNT3a ligand-induced WNT pathway by luciferase reporter gene assay; type: cell-based, PA-1
Target sequence in this assay (P49336 whole entry): as the sequence (P49336 whole entry) above

[36] = Fraction unbound in Beagle dog plasma at 0.2 mg/kg, iv as bolus dose or 0.5 mg/kg, po via gavage measured over 48 hrs; type: ADME, organism-based, Canis lupus familiaris
[37] = biological target: T1, Cyclin-dependent kinase 8; experiment: Inhibition of CDK8 in human LS174T cells expressing beta-catenin mutant assessed as suppression of WNT pathway by luciferase reporter gene assay; type: cell-based
Target sequence in this assay (P49336 whole entry, looked up, change not shown): as the sequence (P49336 whole entry) above

[38] = Half life in Wistar rat at 0.2 mg/kg, iv as bolus dose or 0.5 mg/kg, po via gavage; type: ADME, organism-based; details: in vivo
[39] = Thermodynamic solubility of the compound in PBS at pH 7.4; type: physicochemical; details: read-out: Therm_solubility
[40] = Efflux ratio of permeability in human Caco2 cells at 1 uM after 2 hrs by Transwell assay; type: ADME, cell-based; details: Caco-2
Mus musculus [41] = experiment: In vivo inhibition of CDK8-mediated STAT1 phosphorylation at Ser727 in human SW620 cells xenografted in NCr athymic mouse at 50 mg/kg, po bid administered for 16 days measured 2 to 24 hrs post last dose by immunoassay; type: functional, organism-based; details: SW-620; summary of the method: as §2
[42] = Half life in Beagle dog at 0.2 mg/kg, iv as bolus dose or 0.5 mg/kg, po via gavage; type: ADME, organism-based, Canis lupus familiaris; details: in vivo
[43] = Volume of distribution at steady state in Beagle dog at 0.2 mg/kg, iv as bolus dose or 0.5 mg/kg, po via gavage measured over 48 hrs; type: ADME, organism-based, Canis lupus familiaris; details: in vivo, read-out: Vdss

Cc1n[nH]c2ncc(C(=O)N3CCC[C@H]3c3ccc(Cl)cc3)cc12
IC50 [1]: 6.5 nM | Activity (Mus musculus [2]): Non-Toxic | IC50 [3]: 8500 nM | bioavailability [4]: 66% | CL [5]: 22.5% | Activity (Mus musculus [6]): Non-Toxic | IC50 [7]: > 20000 nM | clearance [8]: 22.5 mL/min/kg | CL [9]: 53.8% | inhibition (Mus musculus [10]): Active | microsomal CLint at 1 µM [11]: < 10 µL/min/mg | CL [12]: 34.6% | IC50 [13]: 9 nM | microsomal CLint at 1 µM [14]: 45 µL/min/mg | fraction unbound at 6 h [15]: 0.13 | IC50 (CDK8/Cyclin C): 2.6 nM | inhibition at 10 µM (hERG (KCNH2)): 18% | IC50 [16]: 8 nM | fraction unbound at 6 h [17]: 0.19 | bioavailability [18]: 25% | T/C [19]: 57% | Activity (Mus musculus [20]): Non-Toxic | inhibition [21]: > 50% | solubility thermodynamic [22]: 628 µg/mL (≈ 1840 µM) | half-life [23]: 27 min | solubility thermodynamic [24]: 836 µg/mL (≈ 2450 µM) | Activity (Mus musculus [25]): Non-Toxic | microsomal CLint at 1 µM [26]: < 10 µL/min/mg | solubility kinetic [27]: > 200 µM | clearance [28]: 22.8 mL/min/kg | Vd [29]: 0.59 L/kg | clearance [30]: 25 mL/min/kg | bioavailability [31]: 39% | T/C [32]: 49% | Vd [33]: 1.62 L/kg | Papp A→B at 2 h, 1 µM [34]: 44 ×10⁻⁶ cm/s | IC50 [35]: 52 nM | fraction unbound at 48 h [36]: 0.5 | IC50 [37]: 32 nM | half-life [38]: 51.6 min | solubility thermodynamic [39]: 399 µg/mL (≈ 1170 µM) | efflux ratio at 2 h, 1 µM [40]: 1.5 | inhibition (Mus musculus [41]): Active | half-life [42]: 49.8 min | Vd [43]: 1.47 L/kg

From ChEMBL document CHEMBL3853318, “Structure-Based Optimization of Potent, Selective, and Orally Bioavailable CDK8 Inhibitors Discovered by High-Throughput Screening” (J Med Chem, 2016)
